Test results as given in ChEMBL document CHEMBL3217531, “Potential Drug Abuse Therapeutics Derived from the Hallucinogenic Natural Product Salvinorin A” (Medchemcomm, 2011).
The source made the active and inactive calls. No cut-off for these calls is given here.

Tests used:
[1] = molecular target: T1, Kappa-type opioid receptor (Homo sapiens, UniProt P41145); assay: Agonist activity at human kappa opioid receptor expressed in CHO cell membrane by [35S]GTPgammaS binding assay; assay type: functional, cell membranes
[2] = molecular target: Delta-type opioid receptor (Homo sapiens, UniProt P41143); assay: Displacement of [3H]DADLE from human delta opioid receptor expressed in CHO cell membrane after 2 hrs by liquid scintillation counting analysis; assay type: cell membranes
[3] = molecular target: T1, Kappa-type opioid receptor; assay: Displacement of [3H]U69593 from human kappa opioid receptor expressed in CHO cell membrane after 2 hrs by scintillation counting analysis; assay type: cell membranes
[4] = molecular target: Mu-type opioid receptor (Homo sapiens, UniProt P35372); assay: Displacement of [3H]DAMGO from human mu opioid receptor expressed in CHO cell membrane after 2 hrs by liquid scintillation counting analysis; assay type: cell membranes
[5] = system: Rattus norvegicus; assay: Antiaddiction activity in rat assessed as reduction in cocaine-induced drug seeking activity at 1 mg/kg, ip treated for 5 to 10 mins prior to priming injection of cocaine measured for 2 hrs; assay type: functional, organism-based; design: dose 1 mg/kg
Method in brief: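 Rats trained on FR5 cocaine self-administration (0.5 mg kg⁻¹/infusion, paired light cue, 2 h sessions). Extinction with sterile heparinized saline until active lever responses <20 per 2 h session. Next day, IP vehicle (75% DMSO) or test dose 5–10 min before IP cocaine prime (20 mg kg⁻¹). Active lever responding recorded for 2 h. N = 6 at 1 mg kg⁻¹; mean ±SEM.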

[6] = molecular target: T1, Kappa-type opioid receptor; assay: Agonist activity at human kappa opioid receptor expressed in CHO cell membrane assessed as [35S]GTPgammaS binding after 3 hrs by liquid scintillation counting analysis relative to (-)-U50488H; assay type: functional, cell membranes
[7] = molecular target: T1, Kappa-type opioid receptor; assay: Agonist activity at human kappa opioid receptor expressed in CHO cell membrane assessed as [35S]GTPgammaS binding after 3 hrs by liquid scintillation counting analysis; assay type: functional, cell membranes

T1 sequence (P41145 whole entry): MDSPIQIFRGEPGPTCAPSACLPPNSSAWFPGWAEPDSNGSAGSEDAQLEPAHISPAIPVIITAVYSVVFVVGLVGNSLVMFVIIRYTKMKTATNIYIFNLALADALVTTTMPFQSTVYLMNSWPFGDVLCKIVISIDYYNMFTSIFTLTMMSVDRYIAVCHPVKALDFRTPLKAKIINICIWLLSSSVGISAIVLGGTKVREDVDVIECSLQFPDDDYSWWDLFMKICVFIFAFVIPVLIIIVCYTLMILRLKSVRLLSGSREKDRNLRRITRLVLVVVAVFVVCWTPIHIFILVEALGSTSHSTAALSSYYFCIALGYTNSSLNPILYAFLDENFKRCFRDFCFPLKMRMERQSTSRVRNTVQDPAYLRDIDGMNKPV
Delta-type opioid receptor, sequence (P41143 whole entry): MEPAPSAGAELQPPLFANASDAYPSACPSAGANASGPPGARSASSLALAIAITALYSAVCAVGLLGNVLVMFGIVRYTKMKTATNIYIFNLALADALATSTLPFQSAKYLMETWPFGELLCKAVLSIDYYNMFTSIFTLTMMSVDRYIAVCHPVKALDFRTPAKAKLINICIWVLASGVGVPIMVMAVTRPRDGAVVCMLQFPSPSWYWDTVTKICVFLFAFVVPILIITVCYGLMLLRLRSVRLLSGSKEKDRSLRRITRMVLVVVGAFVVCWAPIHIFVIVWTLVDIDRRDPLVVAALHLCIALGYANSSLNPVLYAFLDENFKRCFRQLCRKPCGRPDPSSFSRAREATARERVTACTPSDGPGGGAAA
Mu-type opioid receptor, sequence (P35372 whole entry): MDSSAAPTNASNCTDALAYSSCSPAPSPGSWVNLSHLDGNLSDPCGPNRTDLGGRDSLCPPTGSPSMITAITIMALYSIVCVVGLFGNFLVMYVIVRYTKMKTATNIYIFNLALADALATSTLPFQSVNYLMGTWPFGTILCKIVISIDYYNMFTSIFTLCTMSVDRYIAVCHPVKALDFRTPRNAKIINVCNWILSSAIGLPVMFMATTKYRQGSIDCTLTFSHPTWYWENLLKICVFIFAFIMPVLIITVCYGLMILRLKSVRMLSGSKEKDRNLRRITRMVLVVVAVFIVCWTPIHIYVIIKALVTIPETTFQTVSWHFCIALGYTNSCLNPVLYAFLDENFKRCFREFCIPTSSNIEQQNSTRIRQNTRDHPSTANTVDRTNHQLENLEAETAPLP

| Structure (SMILES) | EC50 [1] [nM] | Ki [2] [µM] | Ki [3] [nM] | Ki [4] [µM] | Activity [5] | Emax [6] [%] | ED50 [7] [nM] | Ki ([3]; cho) [nM] |
| --- | --- | --- | --- | --- | --- | --- | --- | --- |
| CCNC(=O)O[C@H]1C[C@@H](C(=O)OC)[C@]2(C)CC[C@H]3C(=O)O[C@H](c4ccoc4)C[C@]3(C)[C@H]2C1=O | > 1000 | > 10 | > 10000 | 1.54 |  |  |  |  |
| COC(=O)[C@@H]1C[C@H](O[C@@H]2CCCCO2)C(=O)[C@H]2[C@@]1(C)CC[C@H]1C(=O)O[C@H](c3ccoc3)C[C@]21C |  | > 10 | 6.21 | > 10 | Active | 109 |  |  |
| COC(=O)[C@@H]1C[C@H](O[C@H]2CCCCO2)C(=O)[C@H]2[C@@]1(C)CC[C@H]1C(=O)O[C@H](c3ccoc3)C[C@]21C |  | > 10 | 300 | > 10 |  |  |  |  |
| CCOCO[C@H]1C[C@@H](C(=O)OC)[C@]2(C)CC[C@H]3C(=O)O[C@H](c4ccoc4)C[C@]3(C)[C@H]2C1=O [SALVINORIN B ETHOXYMETHYL ETHER] |  | 1.02 | 3.13 | 0.041 |  | 127 |  |  |
| CCOC(=O)O[C@H]1C[C@@H](C(=O)OC)[C@]2(C)CC[C@H]3C(=O)O[C@H](c4ccoc4)C[C@]3(C)[C@H]2C1=O |  | > 10 | 171 | > 10 |  |  |  |  |
| CCO[C@H](C)O[C@H]1C[C@@H](C(=O)OC)[C@]2(C)CC[C@H]3C(=O)O[C@H](c4ccoc4)C[C@]3(C)[C@H]2C1=O |  | > 5 |  | > 5.8 |  |  |  |  |
| COCO[C@H]1C[C@@H](C(=O)OC)[C@]2(C)CC[C@H]3C(=O)O[C@H](C(=O)N4CCCCC4)C[C@]3(C)[C@H]2C1=O |  | > 3 | 59 | > 3 |  | 113 |  |  |
| CCO[C@@H](CBr)O[C@H]1C[C@@H](C(=O)OC)[C@]2(C)CC[C@H]3C(=O)O[C@H](c4ccoc4)C[C@]3(C)[C@H]2C1=O |  | > 5 | 5260 | > 3 |  |  |  |  |
| CCO[C@@H](C)O[C@H]1C[C@@H](C(=O)OC)[C@]2(C)CC[C@H]3C(=O)O[C@H](c4ccoc4)C[C@]3(C)[C@H]2C1=O |  | > 5 |  | 0.777 |  |  |  |  |
| COC(=O)[C@@H]1C[C@H](OC(C)=O)C(=O)[C@H]2[C@@]1(C)CC[C@H]1C(=O)O[C@H](C(=O)N3CCCCC3)C[C@]21C |  |  |  |  |  | 85 | 5110 | 140 |
| COC(=O)[C@@H]1C[C@H](OC=O)C(=O)[C@H]2[C@@]1(C)CC[C@H]1C(=O)O[C@H](c3ccoc3)C[C@]21C |  | > 10 | 41 | > 10 |  |  |  |  |
| COC(=O)[C@@H]1C[C@H](O[C@@H]2CCCO2)C(=O)[C@H]2[C@@]1(C)CC[C@H]1C(=O)O[C@H](c3ccoc3)C[C@]21C |  | > 10 | 75 | > 10 |  | 112 | 1220 |  |
| CCO[C@H](CBr)O[C@H]1C[C@@H](C(=O)OC)[C@]2(C)CC[C@H]3C(=O)O[C@H](c4ccoc4)C[C@]3(C)[C@H]2C1=O |  | > 5 | 7440 | 3.52 |  |  |  |  |
| COC(=O)[C@@H]1C[C@H](O[C@H]2CCCO2)C(=O)[C@H]2[C@@]1(C)CC[C@H]1C(=O)O[C@H](c3ccoc3)C[C@]21C |  | > 10 | 81 | > 10 |  | 103 | 690 |  |
